Data set [1] deals with RAW264.7. Nature of the data set: Inhibition of LPS/INF-gamma-stimulated nitric oxide production in mouse RAW264.7 cells measured after 16 hrs. It is filed as functional, cell-based. As to conditions: RAW264.7, 16 h. In a few lines: (§1)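 RAW264.7 murine macrophages were co-stimulated with LPS (100 ng/mL) plus IFN-γ (0.33 ng/mL) in the presence of test compound. Nitrite released into the medium was quantified by the Griess method as a measure of NO. Cell viability was read in parallel with AlamarBlue reagent.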

Data set [2] relates to RAW264.7. The experiment in a line: Inhibition of LPS/INF-gamma-stimulated nitric oxide production in mouse RAW264.7 cells by Greiss method. It is filed as functional, cell-based. In a few lines: as §1
For the next data set, the system named is Peritoneal macrophage. Nature of the data set: Inhibition of LPS-stimulated nitric oxide production in ddy mouse peritoneal macrophages measured after 20 hrs by Greiss method. It is filed as functional.
Data set [3] in a line: Cytotoxicity against LPS/INF-gamma-stimulated mouse RAW264.7 cells assessed as cell viability at 100 uM by alamar blue assay relative to control. As to conditions: LPS/INF-gamma-stimulated RAW264.7 cells, read-out: Activity. In kind it is toxicity. The essentials:
as §1
A general note: Alamar Blue is a resazurin reagent that responds to reducing activity.

The test system of data set [4] is RAW264.7. Nature of the data set: Inhibition of LPS-stimulated nitric oxide production in mouse RAW264.7 cells by Greiss method. It is filed as functional, cell-based. In a few lines: (§2)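 This variant stimulated RAW264.7 murine macrophages with LPS alone, without IFN-γ, in the presence of test compound. Released nitrite was measured by the Griess method to quantify NO production. Cell viability was assessed with AlamarBlue reagent.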

Data set [5] can be described thus: Cytotoxicity against LPS-stimulated mouse RAW264.7 cells assessed as cell viability at 100 uM by alamar blue assay relative to control. In kind it is toxicity. As to conditions: LPS-stimulated RAW264.7 cells, read-out: Activity. In a few lines:
as §2

pIC50: −log10 of the molar value.

The record followed here is ChEMBL document CHEMBL3872265, “Structure-activity relationship of the inhibitory effects of flavonoids on nitric oxide production in RAW264.7 cells” (Bioorg Med Chem, 2017).

By pIC50 is commonly meant −log10 of the IC50, conventionally taken in molar units. For the compound `O=c1c(O)c(-c2ccc(O)cc2)oc2cc(O)cc(O)c12` [KAEMPFEROL], the pIC50 in the data set with RAW264.7 [1] was 4.82; in the data set with RAW264.7 [2] it was 4.77; with Peritoneal macrophage it was 4.54; in the data set on RAW264.7 [4], 4.87. Moreover, the viability at 100 µM in data set [3] was determined as 138%; in data set [5], 141%.

`O=c1cc(-c2ccc(O)cc2)oc2cc(O)ccc12`: in the data set on Peritoneal macrophage, the pIC50 was 4.85.

With `O=C1C[C@@H](c2cc(O)cc(O)c2)Oc2cc(O)cc(O)c21`, the pIC50 with RAW264.7 [1] is 4.92.

Turning to `COc1cc(-c2cc(=O)c3c(O)cc(O)cc3o2)cc(O)c1OC`, the pIC50 in the data set with RAW264.7 [2] was 4.74; in the data set on RAW264.7 [4], 5.16. Moreover, the viability at 100 µM in data set [3] came to 96%; in data set [5] it was 106%.

Consider `COc1ccc(-c2cc(=O)c3c(O)cc(O)cc3o2)cc1O` [DIOSMETIN], for which the pIC50 was 4.49 in the data set with RAW264.7 [2], 5.05 in the data set with Peritoneal macrophage and 4.78 with RAW264.7 [4].

In the case of `O=C1C[C@@H](c2ccc(O)cc2)Oc2cc(O)ccc21` [LIQUIRTIGENIN], in the data set on Peritoneal macrophage, the pIC50 was 4.07.

`COc1ccc(-c2oc3cc(O)cc(O)c3c(=O)c2O)cc1O` [TAMARIXETIN] gave a pIC50 with Peritoneal macrophage of 4.60.

In turn, `O=c1c(O)c(-c2cc(O)c(O)c(O)c2)oc2cc(O)ccc12` [ROBINETIN] showed a pIC50 with RAW264.7 [1] of 4.38.

In turn, `O=c1c(O)c(-c2ccc(O)c(O)c2)oc2cc(O)cc(O)c12` [QUERCETIN] showed a pIC50 in the data set on Peritoneal macrophage of 4.44.

Take `COc1cc([C@H]2Oc3cc(O)ccc3C(=O)[C@@H]2O)cc(OC)c1O`: the pIC50 with RAW264.7 [1] was < 4.00.

As for `O=C1c2ccc(O)cc2O[C@H](c2cc(O)c(O)c(O)c2)[C@H]1O`, in the data set on RAW264.7 [1], the pIC50 was < 4.00.

`COc1cc(-c2oc3cc(O)ccc3c(=O)c2O)cc(OC)c1O`: the pIC50 in the data set on RAW264.7 [1] was 4.20.

In the case of `COc1ccc(-c2cc(=O)c3c(O)cc(O)cc3o2)cc1OC`, the figures for the pIC50 in the data set on RAW264.7 [2] and with RAW264.7 [4] were 4.77 and 5.30, respectively. Moreover, the viability at 100 µM is 109% in data set [3] and 112% in data set [5].

Compound `O=c1cc(-c2ccc(O)c(O)c2)oc2cc(O)ccc12` showed a pIC50 in the data set with Peritoneal macrophage of 4.59.

`O=c1c(O)c(-c2cc(O)c(O)c(O)c2)oc2cc(O)cc(O)c12` [MYRICETIN]: in the data set with Peritoneal macrophage, the pIC50 was 4.00.

With `COc1cc(-c2cc(=O)c3c(O)cc(O)cc3o2)cc(OC)c1O` [TRICIN], the pIC50 in the data set on RAW264.7 [1] was 5.10.

`COc1c(O)cc([C@H]2Oc3cc(O)ccc3C(=O)[C@@H]2O)cc1O`: the pIC50 with RAW264.7 [1] is < 4.00.

As for `COc1c(O)cc(-c2oc3cc(O)ccc3c(=O)c2O)cc1O`, the pIC50 in the data set with RAW264.7 [1] is 4.85.

Take `O=C1C[C@@H](c2ccc(O)c(O)c2)Oc2cc(O)cc(O)c21` [ERIODICTYOL]: the pIC50 in the data set with Peritoneal macrophage is < 4.00.

As to `COc1c(O)cc(-c2cc(=O)c3c(O)cc(O)cc3o2)cc1O`, the pIC50 is 4.23 in the data set on RAW264.7 [2] and 4.43 in the data set on RAW264.7 [4]. Besides, the viability at 100 µM in data set [3] was 119%; in data set [5] it was 112%.

Compound `COc1c(O)cc(-c2oc3cc(O)cc(O)c3c(=O)c2O)cc1O` [MEARNSETIN] gave a pIC50 with Peritoneal macrophage of 4.08.

In turn, `O=c1cc(-c2ccc(O)c(O)c2)oc2cc(O)cc(O)c12` [LUTEOLIN] showed a pIC50 in the data set with Peritoneal macrophage of 4.70.

Take `O=C1C[C@@H](c2cc(O)c(O)c(O)c2)Oc2cc(O)ccc21`: the pIC50 with RAW264.7 [1] was < 4.00.

In the case of `COc1ccc(-c2cc(=O)c3c(O)cc(O)cc3o2)cc1` [ACACETIN], the pIC50 in the data set on RAW264.7 [2] is 4.27; in the data set with RAW264.7 [4], 4.56. Moreover, the results for the viability at 100 µM in data set [3] and in data set [5] were 115% and 99%, respectively.

Consider `O=C1C[C@@H](c2ccc(O)cc2)Oc2cc(O)cc(O)c21` [NARINGENIN], for which, in the data set with RAW264.7 [1], the pIC50 is 4.22.

Take `O=c1cc(-c2ccc(O)cc2)oc2cc(O)cc(O)c12` [APIGENIN]: the pIC50 with RAW264.7 [1] is 4.85; in the data set on Peritoneal macrophage, 5.11.

As for `O=C1c2c(O)cc(O)cc2O[C@H](c2ccc(O)cc2)[C@H]1O` [DIHYDROKAEMPFEROL], in the data set with RAW264.7 [1], the negative logarithm of the IC50 (pIC50) is < 4.00.
